Experiments:
Staphylococcus aureus [1] = experiment: In vitro antimicrobial activity against Staphylococcus aureus was evaluated by measuring the diameter of zone of inhibition; NS denotes no significant inhibition; type: functional, organism-based
Outline: (§1)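 Disc diffusion on nutrient agar seeded with the bacterium: glass microfiber discs (0.6 cm) saturated with 0.2 mL of aqueous compound solutions at different concentrations; incubation at 37°C for 48 h; diameter of growth-inhibition zone read in millimetres.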

Pseudomonas aeruginosa [2] = experiment: In vitro antimicrobial activity against Pseudomonas aeruginosa was evaluated by measuring the diameter of zone of inhibition; NS denotes no significant inhibition; type: functional, organism-based; outline: as §1
Escherichia coli [3] = experiment: In vitro antimicrobial activity against Escherichia coli was evaluated by measuring the diameter of zone of inhibition; NS denotes no significant inhibition; type: functional, organism-based; outline: as §1
Candida albicans [4] = experiment: In vitro antifungal activity against Candida albicans was evaluated by measuring the diameter of zone of inhibition; NS denotes no significant inhibition; type: functional, organism-based
Outline: (§2)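 Disc diffusion: glass microfiber discs (0.6 cm) saturated with 0.2 mL of aqueous compound solutions at various concentrations, placed on malt extract agar seeded with the yeast; plates incubated at 28°C for 96 h; inhibition zone diameter measured in mm.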

Pseudomonas aeruginosa [5] = experiment: In vitro antimicrobial activity against Pseudomonas aeruginosa was evaluated by measuring the diameter of zone of inhibition; type: functional; outline: as §1
Staphylococcus aureus [6] = experiment: In vitro antimicrobial activity against Staphylococcus aureus was evaluated by measuring the diameter of zone of inhibition; type: functional; outline: as §1
Escherichia coli [7] = experiment: In vitro antimicrobial activity against Escherichia coli was evaluated by measuring the diameter of zone of inhibition; type: functional; outline: as §1
Candida albicans [8] = experiment: In vitro antifungal activity against Candida albicans was evaluated by measuring the diameter of zone of inhibition; type: functional; outline: as §2

Row | Structure (SMILES) | Inhibition (Staphylococcus aureus [1]) | Inhibition (Pseudomonas aeruginosa [2]) | Inhibition (Escherichia coli [3]) | Inhibition (Candida albicans [4]) | Inhibition (Pseudomonas aeruginosa [5]) [mm] | Inhibition (Staphylococcus aureus [6]) [mm] | Inhibition (Escherichia coli [7]) [mm] | Inhibition (Candida albicans [8]) [mm]
1 | Cc1c(C(=O)N/N=C/c2cccn2C)nnc2c3c(-c4ccccc4)c(-c4ccccc4)nnc3nn12 | No inhibition | No inhibition | No inhibition | No inhibition |  |  |  | 
2 | CCOC(=O)c1nnc2c3c(-c4ccccc4)c(-c4ccccc4)nnc3nn2c1C | No inhibition | No inhibition | No inhibition | No inhibition |  |  |  | 
3 | Cc1c(/C(=N/NC(N)=O)c2ccccc2)nnc2c3c(-c4ccccc4)c(-c4ccccc4)nnc3nn12 |  |  |  |  | 2 | 4 | 3 | 
4 | Cc1c(C(=O)N/N=C/c2ccccc2)nnc2c3c(-c4ccccc4)c(-c4ccccc4)nnc3nn12 | No inhibition | No inhibition | No inhibition | No inhibition |  |  |  | 
5 | Cc1c(C(=O)N/N=C/c2cccs2)nnc2c3c(-c4ccccc4)c(-c4ccccc4)nnc3nn12 |  |  |  |  |  | 2 | 2 | 
6 | Cc1c(C(=O)NNc2ccccc2)nnc2c3c(-c4ccccc4)c(-c4ccccc4)nnc3nn12 | No inhibition | No inhibition | No inhibition | No inhibition |  |  |  | 
7 | O=C(O)c1nnc2c3c(-c4ccccc4)c(-c4ccccc4)nnc3nn2c1-c1ccccc1 | No inhibition | No inhibition | No inhibition | No inhibition |  |  |  | 
8 | Cc1c(C(=O)NNC(N)=O)nnc2c3c(-c4ccccc4)c(-c4ccccc4)nnc3nn12 | No inhibition | No inhibition | No inhibition | No inhibition |  |  |  | 
9 | Cc1ccc(/C=N/NC(=O)c2nnc3c4c(-c5ccccc5)c(-c5ccccc5)nnc4nn3c2C)o1 | No inhibition | No inhibition | No inhibition | No inhibition |  |  |  | 
10 | O=C(NNc1ccccc1)c1nnc2c3c(-c4ccccc4)c(-c4ccccc4)nnc3nn2c1-c1ccccc1 | No inhibition | No inhibition | No inhibition | No inhibition |  |  |  | 
11 | Cc1c(C(=O)O)nnc2c3c(-c4ccccc4)c(-c4ccccc4)nnc3nn12 | No inhibition | No inhibition | No inhibition | No inhibition |  |  |  | 
12 | CCOC(=O)c1nnc2c3c(-c4ccccc4)c(-c4ccccc4)nnc3nn2c1-c1ccccc1 | No inhibition | No inhibition | No inhibition | No inhibition |  |  |  | 
13 | Cc1c(C(=O)N/N=C/c2ccco2)nnc2c3c(-c4ccccc4)c(-c4ccccc4)nnc3nn12 |  |  |  |  |  |  | 2 | 
14 | Cc1c(/C(=N/N)c2ccccc2)nnc2c3c(-c4ccccc4)c(-c4ccccc4)nnc3nn12 | No inhibition | No inhibition | No inhibition | No inhibition |  |  |  | 
15 | CC(=O)c1nnc2c3c(-c4ccccc4)c(-c4ccccc4)nnc3nn2c1C |  |  |  |  |  | 4 |  | 3
16 | COc1ccc(/C=N/NC(=O)c2nnc3c4c(-c5ccccc5)c(-c5ccccc5)nnc4nn3c2C)cc1 |  |  |  |  |  | 3 |  | 
17 | Cc1c(C(=O)N/N=C/c2ccc[nH]2)nnc2c3c(-c4ccccc4)c(-c4ccccc4)nnc3nn12 |  |  |  |  |  |  | 2 | 
18 | Cc1cnnc2c3c(-c4ccccc4)c(-c4ccccc4)nnc3nn12 | No inhibition | No inhibition | No inhibition | No inhibition |  |  |  | 
19 | Cc1c(C(=O)N/N=C/c2ccc(Cl)cc2)nnc2c3c(-c4ccccc4)c(-c4ccccc4)nnc3nn12 | No inhibition | No inhibition | No inhibition | No inhibition |  |  |  | 
20 | Cc1c(C(=O)N/N=C/c2ccc3ccccc3c2)nnc2c3c(-c4ccccc4)c(-c4ccccc4)nnc3nn12 | No inhibition | No inhibition | No inhibition | No inhibition |  |  |  | 
21 | C/C(=N\NC(N)=O)c1nnc2c3c(-c4ccccc4)c(-c4ccccc4)nnc3nn2c1C | No inhibition | No inhibition | No inhibition | No inhibition |  |  |  | 
22 | Cc1c(C(=O)N/N=C/c2ccc([N+](=O)[O-])cc2)nnc2c3c(-c4ccccc4)c(-c4ccccc4)nnc3nn12 |  |  |  |  |  |  | 5 | 
23 | NNC(=O)c1nnc2c3c(-c4ccccc4)c(-c4ccccc4)nnc3nn2c1-c1ccccc1 | No inhibition | No inhibition | No inhibition | No inhibition |  |  |  | 
24 | Cc1ccc(/C=N/NC(=O)c2nnc3c4c(-c5ccccc5)c(-c5ccccc5)nnc4nn3c2C)s1 |  |  |  |  |  |  |  | 2
25 | NC(=O)NNC(=O)c1nnc2c3c(-c4ccccc4)c(-c4ccccc4)nnc3nn2c1-c1ccccc1 | No inhibition | No inhibition | No inhibition | No inhibition |  |  |  | 
26 | c1ccc(-c2nnc3nn4c(-c5ccccc5)cnnc4c3c2-c2ccccc2)cc1 | No inhibition | No inhibition | No inhibition | No inhibition |  |  |  | 
27 | Cc1c(/C(=N/Nc2ccccc2)c2ccccc2)nnc2c3c(-c4ccccc4)c(-c4ccccc4)nnc3nn12 | No inhibition | No inhibition | No inhibition | No inhibition |  |  |  | 
